According to ChEMBL document CHEMBL4513216, “Probing the Open Global Health Chemical Diversity Library for Multistage-Active Starting Points for Next-Generation Antimalarials” (ACS Infect Dis, 2020):

Assay: Toxicity liver stage against HepG2, at 10uM
Assay type: cell-based
Parameters: test concentration 10 uM, cell line HepG2-A16-CD81EGFP
Details: human, HepG2-A16-CD81EGFP cells; read-out: INHIBITION
In short: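 Uninfected HepG2-A16-CD81EGFP cells, 3 × 10^3 per well, 1536-well, plated on prespotted compound at 10 μM final, parasite-free screening media added to match infected plates; puromycin 10 μM positive, DMSO 0.5% negative; run in parallel with 48 h PbLuc assay at 37 °C, 5% CO2; viability by CellTiter-Glo luminescence, normalized to controls.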

Compound | cytotoxicity at 10 µM [%]
CCn1c(=O)n(CC)c2cc(S(N)(=O)=O)ccc21 | -7.72
N#Cc1cccc(CN2C[C@@H](F)[C@@H](OCc3nc4ccccc4[nH]3)C2)c1 | 6
O=C(NC[C@H]1OC[C@@H](NC2COC2)[C@@H]1O)C1CCCC1 | -3.11
Cn1cc(CN2C[C@@H](F)[C@@H](OCc3nc4cnccc4[nH]3)C2)cn1 | 6.88
COc1ccc(OC)c(NC(=O)c2c(C)cn(C)c2CC(=O)O)c1 | -1.52
COC1CN(C(=O)C2CC2)CCC(=O)N(C)c2ccccc21 (stereo unspecified) | -8.67
CCc1nc2c(c(C)c(C)n2Cc2cccnc2)c(N)c1C | 6.7
COCC(=O)N(Cc1ccc2[nH]ccc2c1)C1CC1 | -2.46
Cc1nc(NC(=O)CCN2C(=O)c3ccccc3NC2C(C)C)sc1C (stereo unspecified) | 0.308
CCS(=O)(=O)c1cccc(C(=O)Nc2cccc3c2C(=O)N(C)C3=O)c1 | -139
CCCc1cc(=O)n(CC(=O)NCCOC)c(-n2nc(C)cc2C)n1 | 1.69
CCCC(=O)N1CCC(c2nn(C)c(=O)n2-c2ccccc2)CC1 | 5.91
COC(CNC(=O)c1cn(C)nn1)c1ccc(C)s1 (stereo unspecified) | -8.11
Cn1cc(CN2C[C@@H](N3CCCC3=O)[C@H]3OCCC[C@H]32)cn1 | 8.92
CCS(=O)(=O)N1CCc2nnc(CN(C)C(C)C)n2CC1 | 0.872
CC(C)CN1C(=O)CO[C@@H]2CN(C(=O)N(C)C)C[C@H]21 | 0.657
CC(C)CN1C(=O)CO[C@@H]2CN(C(=O)N3CCOCC3)C[C@H]21 | -1.68
Cc1cccc(CN2CCCC3(CCN(c4cccnc4)C3=O)C2)n1 (stereo unspecified) | -1.34
COCC(=O)N1CC[C@@H]2CN(Cc3ccccc3)S(=O)(=O)[C@@H]2CC1 | -0.733
OCc1nnn2c1CN(Cc1cccnc1)CCC2 | 10.1
CCC1=N[C@@]2(CC[C@@H]3CN(CC(=O)N(C)C)C[C@@H]32)C(=O)N1CC(C)C | 8.18
COc1ncccc1CN1C[C@@H]2COC[C@]2(CNC(=O)c2ccno2)C1 | 8.07
CC(C)CNC(=O)CN(Cc1ccc(F)cc1)S(C)(=O)=O | 10.2

Compound | cytotoxicity at 10 µM [%]
CCn1ncc(S(=O)(=O)N[C@@H]2CCC[C@@H](n3ccnc3)[C@@H]2O)c1C | 1.18
O=c1c2ccccc2nc2n1CCN(Cc1cccs1)CC2 | 2.39
Cc1ccc(C(=O)CC(SC2CCCCC2)C(=O)O)cc1 (stereo unspecified) | 7.53
Cc1cc(CN2CCCN(c3ccc(C#N)cc3)CC2)no1 | 2.07
CCN(Cc1ccc(CN(C)C)cc1)C(=O)c1ccncc1O | -7.19
CNC(=O)C(c1cccc(Cl)c1)C(C)C (stereo unspecified) | 2.02
N#Cc1ccc(CNCCc2cc(F)cc3c2OCOC3)cc1 | 6.58
O=C(NS(=O)(=O)c1cccnc1)C1CC(c2ccccc2)=NO1 (stereo unspecified) | -8.87
CC(=O)c1cccc(OCCCC(=O)N(C)C2CCN(C)CC2)c1 | 3.07
OCCN1CCN(CC2(O)CCCCC2)CC1 | 3.66
CN1CCC(CNC(=O)NCc2ccc(N(C)C)cc2)CC1 | -1.42
CCN(CC)S(=O)(=O)c1cc(NC(=O)CCc2cscn2)ccc1C | -0.25
CC(=O)N1CCCN(CCCSc2ccccc2Cl)CC1 | 0.269
CNS(=O)(=O)CC(=O)NCc1cc2c(s1)CCCCC2 | 2.42
CCc1noc(C(C)Sc2nnc(C3CC3)n2CC(N)=O)n1 (stereo unspecified) | -148
Cn1c(CN2CCC(N3CCNC3=O)CC2)cc(=O)n(C)c1=O | -2.03
O=c1n(CCNCc2cccc3ccccc23)nc2ccccn12 | 0.551
Cc1cc(N2CCCC2c2cccnc2)nc(C)n1 (stereo unspecified) | -8.3
CCC(=O)Nc1ccc(C(C)Nc2nc3c(cnn3C)c(=O)[nH]2)cc1 (stereo unspecified) | 4.01
Cc1cc(CSCc2cc(C)on2)on1 | 6.42
COc1ccc(CNC2CCc3ncnn3C2)cc1OCCCC#N (stereo unspecified) | -5.45
COCC(=O)N[C@H](C(=O)NC(C)c1cccc(C)c1C)C(C)C (stereo partly specified) | 5.38
COCCn1cc(C(=O)N2CCCC2c2cc(C)on2)c2ccccc21 (stereo unspecified) | 6.35

Compound | cytotoxicity at 10 µM [%]
O=C(NC1CCN(c2cccc(C(F)(F)F)n2)CC1)C1CC1 | -0.432
CCC(C)NC(=O)CN1CCOCC1 (stereo unspecified) | -5.74
N#CCCCn1nnc(C2(NC(=O)c3ccccc3)CCCC2)n1 | 13.6
CC(C)CS(=O)(=O)CC(=O)N1CCCC1c1noc(C2CC2)n1 (stereo unspecified) | 13.4
OCC(CO)Nc1cccc(C(F)(F)F)n1 | 0.409
Cc1ccc(-n2nnc(CC(=O)N3CCN(C4CC4)CC3)c2C)cc1 | -8.06
COc1cc(NCc2c(C)noc2C)c(OC)cc1Cl | 47
COCCCNC(=O)Nc1cc(-c2ccccc2C)nn1CCO | -0.267
COc1ccc(-n2ccc(C(=O)N(C)C(C)C3(C)CC3)n2)cc1 (stereo unspecified) | -2.41
CCOCC1CCN(C(=O)Nc2ccc3c(c2)CCCO3)C1 (stereo unspecified) | 10.6
CC(C)(CNc1cc(F)ccc1F)S(C)(=O)=O | -2.94
CN(CC(=O)N(CCC#N)c1ccccc1)C1CCc2ccccc21 (stereo unspecified) | 3.15
NCc1ccc(Oc2cccc(Cl)c2Cl)nc1 | 4.75
O=C1C(NCc2cccc(O)c2)CCN1Cc1ccccc1 (stereo unspecified) | -0.539
CN(C(=O)CN1CCc2nn(C)c(=O)cc2C1)c1nccs1 | 10.4
Clc1ccccc1C1CN(CCc2ccncc2)CCO1 (stereo unspecified) | 3.61
Cc1nc(C)c(CNCC2CCCn3ccnc32)s1 (stereo unspecified) | -14.6
COc1ccc(CC(=O)NC(CC(=O)O)c2ccc(F)cc2)cc1OC (stereo unspecified) | 0.902
CCc1nc(CCNC(=O)Nc2cc(C(N)=O)sc2C)cs1 | 24.6
CN(CCCNc1cc(N2CCCC2CO)ncn1)S(C)(=O)=O (stereo unspecified) | -10.2
CCO[C@@H]1CCN(C(=O)c2ccc[nH]2)[C@@H]1Cc1cnn(C)c1 | 1.44
OC1(Cn2ccnc2)CCN(C[C@]2(O)CCCN3CCCC[C@@H]32)CC1 | 0.805
CC(C)CCN1CC2(CCN(C(=O)C3(C)CC3)CC2)OC1=O | 1.84

Compound | cytotoxicity at 10 µM [%]
Cc1nc(C)c(Cc2nc(C3CC3)n[nH]2)c(=O)[nH]1 | 2.39
CCc1ncc(C(=O)N(CC)CCOC)cn1 | 2.24
Cc1ccc(-n2cc(CN3CCN(C)[C@@H]4CS(=O)(=O)C[C@@H]43)cn2)cc1 | -8.67
NC(=O)CCn1cc(CNCCCc2csc(N)n2)c2ccccc21 | 3.1
COCCn1c(=O)n(Cc2ccccc2C)c2cc(C(=O)O)ccc21 | -1.79
CC(=O)N1CC2(CCN(c3nccc4ccccc34)CC2)CC1C(=O)O (stereo unspecified) | 4.65
CCc1c(O)nc(SCC(=O)N(CC)CC)n(C(C)CC)c1=O (stereo unspecified) | -6.65
CNS(=O)(=O)c1ccc(CN(C)Cc2nc3ccc(F)cc3[nH]2)cc1 | 17.2
C=C(C)COc1cccc(CNCCc2c[nH]cn2)c1 | 8.95
Cc1c(C(=O)N[C@H]2CN(CCS(C)(=O)=O)C[C@@H]2C2CC2)cnn1C | 7.02
Cc1nc(C(C)NC(=O)c2cn(C/C=C/c3ccccc3)nn2)n[nH]1 (stereo unspecified) | 10.7
Cn1ccn2ncc(C(=O)NCc3cccnc3N3CCCC(O)C3)c12 (stereo unspecified) | -8.01
Cc1ncc(S(C)(=O)=O)c(N(C)CCCc2cnn(C)c2)n1 | -1.07
COCCn1cnnc1CCNc1cc(C)nc2ccnn12 | -1.42
O=C(NCc1cn2c(n1)SCC2)c1ccc(CN2CCCCC2)cc1 | -1.08
CN(CCCc1cnn(C)c1)C(=O)C1CCOC1 (stereo unspecified) | -13.4
Cc1nc(CN2CCCC(NCc3nc4ccccc4s3)C2)no1 (stereo unspecified) | -0.84
CC(C)c1noc(CN2CCCC2c2noc(C(C)C)n2)n1 (stereo unspecified) | -5.89
CCN(Cc1nc2c(cnn2C)c(=O)[nH]1)Cc1ccco1 | -2.8
CNC(=O)CCNC(=O)CCc1c(C)nc2cc(O)nn2c1C | -2.7
O=C(c1ccc(N2CCCC2)nn1)N1CCCC(n2ccnc2)C1 (stereo unspecified) | -16.2
CC(=O)c1cccc(NC(=O)CCn2nc(-c3cccs3)oc2=O)c1 | -4.47
CC(C(=O)Nc1ccc(N2CCCCC2)nc1)n1cncn1 (stereo unspecified) | -31.2

Compound | cytotoxicity at 10 µM [%]
Cc1cc(C)n(CC2CN(Cc3cnc(C)s3)CCO2)n1 (stereo unspecified) | -19.7
Cc1cccc(NC2CCN(C(=O)Nc3ccccn3)CC2)n1 | -7.92
Cn1c(C2CC2)nc2c1CCN(CCOc1ccccc1C#N)C2 | -29.8
CC(C)Cc1nc(CN2CCOC(Cn3cccn3)C2)no1 (stereo unspecified) | -28.9
CCc1nc(C2CCCN2Cc2nccn2CC(F)(F)F)no1 (stereo unspecified) | -17.2
Cc1nn(C)c(Cl)c1C1CCCN1CC(=O)NCc1ccco1 (stereo unspecified) | 1.48
CC(C)CN(CCc1ccccc1)Cc1nc2c(cnn2C)c(=O)[nH]1 | -6.94
CN(C)c1ncccc1CNC(=O)NCCN(C)C1CCCC1 | -11.9
CCc1nc(C)c(C(=O)NCCNc2ncccn2)s1 | -2.16
Cc1ccc(-c2cc(CNC(=O)N3CCC(CO)CC3)on2)cc1 | -7.69
Cc1cnn(C2CCCN(C(=O)c3cnc4ccccc4n3)C2)c1 (stereo unspecified) | -10.7
O=C(NCCNc1ncccn1)N1CCSCC1 | -8.26
Cn1ccnc1NC[C@@H]1CCC[C@@H]2CN(Cc3nccs3)C[C@@H]21 | 14
CS(=O)(=O)N1C[C@@H](Oc2ccccn2)[C@H]2OCCC[C@H]21 | 7.78
Cc1cc(NCCO)nc(N2CCC(Cc3ccccc3)CC2)c1C#N | 4.35
Cc1nnc(N2C[C@@H]3CCCO[C@@H]3[C@H](N3CCCC3=O)C2)s1 | 17.4
CCOCC1CN(S(=O)(=O)N(C)C)Cc2cnn(CC)c21 (stereo unspecified) | 2.26
Cc1ccc2nc(C3CCN(CC4CC4)CC3)nn2c1 | 0.806
O=C(NC[C@]12COC[C@H]1CN(Cc1cccnc1)C2)c1ccno1 | 4.35
